ChEMBL document CHEMBL4028901, “Novel Antitubercular 6-Dialkylaminopyrimidine Carboxamides from Phenotypic Whole-Cell High Throughput Screening of a SoftFocus Library: Structure-Activity Relationship and Target Identification Studies” (J Med Chem, 2017)
pIC50: −log10 of the molar value. Converted amounts (≈) assume the structure as drawn.

What was measured:
[1] = system: Mycobacterium tuberculosis; test: Antibacterial activity against cytochrome bd oxidase knockout GFP-fused Mycobacterium tuberculosis H37RvMA grown in 7H9/GLU/ADC medium measured on day 7 and day 14 post inoculation by fluorescence plate reader assay; type: functional
[2] = Lipophilicity, log P of the compound at 100 uM at pH 7.4 after 3 hrs by shake-flask method; type: physicochemical; settings: buffer
Procedure, shortened: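 Shake-flask method run in triplicate. A 10 mM stock was spiked into a 1:1 mixture of phosphate buffer (pH 7.4) and n-octanol, then shaken at 1500 rpm on an orbital shaker for 3 h at room temperature.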

[3] = system: Mycobacterium tuberculosis; test: Antibacterial activity against Mycobacterium tuberculosis H37RvMA grown in GAST/Fe medium measured 7 to 14 days post inoculation by broth microdilution method; type: functional
Procedure, shortened: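 H37RvMa grown to OD600 0.6–0.7, diluted 1:100 in GAST/Fe. Compounds two-fold serially diluted from a top concentration of 640 μM, in duplicate. Incubated at 37 °C with humidification.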

[4] = system: Mycobacterium tuberculosis; test: Antibacterial activity against Mycobacterium tuberculosis H37RvMA grown in 7H9/ADC medium measured 7 to 14 days post inoculation by broth microdilution method; type: functional
[5] = system: Vero; test: Cytotoxicity against African green monkey Vero cells assessed as reduction in cell viability by MTT assay; type: cell-based; settings: Chlorocebus sabaeus
Procedure, shortened: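 MTT assay in Vero cells, samples in triplicate on one occasion. Stocks at 20 mg/mL in DMSO, diluted in complete medium as 10-fold serial dilutions over 6 concentrations. Emetine used as reference. IC50 derived by non-linear dose-response curve fitting.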

[6] = Kinetic solubility of the compound in fasted-state simulated intestinal fluid at 10 to 220 uM at pH 6.5 after 2 hrs by shake flask method; type: physicochemical; settings: read-out: Kinetic_solubility
Procedure, shortened: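 Miniaturised shake flask. 10 mM DMSO stocks spiked 1:50 into duplicate FaSSIF (pH 6.5), 2% final DMSO. Shaken 2 h at 25 °C, filtered, analysed by HPLC-DAD against calibration standards (10–220 μM).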

[7] = system: Mycobacterium tuberculosis; test: Antibacterial activity against cytochrome bd oxidase knockout GFP-fused Mycobacterium tuberculosis H37RvMA grown in GAST/Fe medium measured on day 7 and day 14 post inoculation by fluorescence plate reader assay; type: functional
[8] = Kinetic solubility of the compound in pH 7.4 solution at 10 to 220 uM after 2 hrs by shake flask method; type: physicochemical; settings: buffer, pH 7.4, 2 h, 220 µM
[9] = system: Mycobacterium tuberculosis; test: Antibacterial activity against Mycobacterium tuberculosis […] SAWC1125 grown in middlebrook 7H9 medium measured on day 7 and 14 by MABA assay; type: functional; settings: 168 h
Procedure, shortened: (§1)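 Clinical M. tuberculosis strains tested by broth microdilution in 7H9 medium. On days 7 and 14, Alamar Blue added and plates reincubated 24 h at 37 °C. Colour read by eye (blue means no growth, pink means growth). MIC90 is the lowest concentration with no colour change.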

[10] = system: Mus musculus; test: Volume of distribution in C57/BL6 mouse at 5 mg/kg, iv measured up to 24 hrs post dose by LC-MS/MS analysis; type: ADME, organism-based; settings: in vivo
Procedure, shortened: (§2)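 Male mice, 3 animals, not fasted, given an IV bolus in 10% DMSO, 50% propylene glycol/ethanol (4:1) and 40% polyethylene glycol or water. Blood sampled into heparinised tubes at 0.17, 0.5, 1, 3, 5, 8, 12 and 24 h, stored frozen, precipitated with ice-cold acetonitrile. Measured by LC-MS/MS with internal standards against blood-matrix calibration standards.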

[11] = system: Mycobacterium tuberculosis; test: Antibacterial activity against Mycobacterium tuberculosis […] SAWC3933 grown in middlebrook 7H9 medium measured on day 7 and 14 by MABA assay; type: functional; settings: 168 h; procedure, shortened: as §1
[12] = system: Mus musculus; test: Apparent elimination half life in C57/BL6 mouse at 20 mg/kg, po measured up to 24 hrs post dose by LC-MS/MS analysis; type: ADME, organism-based; settings: in vivo
Procedure, shortened: (§3)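 Male mice, 3 per route, not fasted, free access to water. Oral dose given as aqueous suspension in 0.5% (w/v) hydroxypropyl methylcellulose with 0.4% (v/v) Tween 80. Blood drawn into heparinised tubes at 0.5, 1, 3, 5, 8, 12 and 24 h, kept below -15 °C, protein-precipitated with ice-cold acetonitrile. Quantified by LC-MS/MS against standards made in drug-free mouse blood.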

[13] = system: Plasma; test: Fraction unbound in human plasma at 5 uM pre-incubated for 1 hr by ultra-centrifugation and LC-MS/MS method; type: ADME, cell-free
Procedure, shortened: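 Pooled human plasma spiked to 5 μM and pre-incubated 1 h at 37 °C. Duplicate aliquots ultracentrifuged 4 h at 37 °C; an unspun aliquot served as the total sample. Analyte measured by LC-MS/MS.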

[14] = system: Liver; test: Metabolic stability in human liver microsomes assessed as compound remaining at 0.1 uM after 30 mins by LC-MS/MS analysis; type: ADME, microsome; settings: 0.5 h
Procedure, shortened: (§4)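 Compound at 0.1 μM incubated in duplicate with mouse, rat or pooled human liver microsomes (0.4 mg/mL) at 37 °C. Run with and without 1 mM NADPH, sampled at predetermined time points.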

[15] = system: Mus musculus; test: Apparent elimination half life in C57/BL6 mouse at 5 mg/kg, iv measured up to 24 hrs post dose by LC-MS/MS analysis; type: ADME, organism-based; settings: in vivo; procedure, shortened: as §2
[16] = system: Mus musculus; test: AUC (0 to infinity) in C57/BL6 mouse at 5 mg/kg, iv measured up to 24 hrs post dose by LC-MS/MS analysis; type: ADME, organism-based; design: dose 5 mg/kg, route intravenous, time infinity; settings: in vivo; procedure, shortened: as §2
[17] = system: Mycobacterium tuberculosis; test: Antibacterial activity against Mycobacterium tuberculosis […] SAWC3388 grown in middlebrook 7H9 medium measured on day 7 and 14 by MABA assay; type: functional; settings: 168 h; procedure, shortened: as §1
[18] = system: Liver; test: Metabolic stability in mouse liver microsomes assessed as compound remaining at 0.1 uM after 30 mins by LC-MS/MS analysis; type: ADME, microsome; settings: 0.5 h; procedure, shortened: as §4
[19] = system: Mus musculus; test: AUC (0 to infinity) in C57/BL6 mouse at 20 mg/kg, po measured up to 24 hrs post dose by LC-MS/MS analysis; type: ADME, organism-based; design: dose 20 mg/kg, route oral, time infinity; settings: in vivo; procedure, shortened: as §3
[20] = system: Mycobacterium tuberculosis; test: Antibacterial activity against Mycobacterium tuberculosis H37Rv grown in middlebrook 7H9 medium measured on day 7 and 14 by MABA assay; type: functional; settings: 168 h
[21] = system: Mycobacterium tuberculosis; test: Antibacterial activity against Mycobacterium tuberculosis […] SAWC3385 grown in middlebrook 7H9 medium measured on day 7 and 14 by MABA assay; type: functional; settings: 168 h; procedure, shortened: as §1
[22] = system: Mus musculus; test: Cmax in C57/BL6 mouse at 20 mg/kg, po measured up to 24 hrs post dose by LC-MS/MS analysis; type: ADME, organism-based; design: dose 20 mg/kg, route oral; settings: in vivo; procedure, shortened: as §3
[23] = system: Mus musculus; test: Oral bioavailability in C57/BL6 mouse at 20 mg/kg measured up to 24 hrs post dose by LC-MS/MS analysis; type: ADME, organism-based; settings: in vivo; procedure, shortened: as §3
[24] = system: Mycobacterium tuberculosis; test: Antibacterial activity against Mycobacterium tuberculosis […] SAWC3906 grown in middlebrook 7H9 medium measured on day 7 and 14 by MABA assay; type: functional; settings: 168 h; procedure, shortened: as §1
[25] = system: Liver; test: Metabolic stability in rat liver microsomes assessed as compound remaining at 0.1 uM after 30 mins by LC-MS/MS analysis; type: ADME, microsome; settings: 0.5 h; procedure, shortened: as §4
[26] = system: Mycobacterium tuberculosis; test: Antibacterial activity against Mycobacterium tuberculosis […] SAWC3200 grown in middlebrook 7H9 medium measured on day 7 and 14 by MABA assay; type: functional; settings: 168 h; procedure, shortened: as §1
[27] = system: Mus musculus; test: Tmax in C57/BL6 mouse at 20 mg/kg, po measured up to 24 hrs post dose by LC-MS/MS analysis; type: ADME, organism-based; settings: in vivo; procedure, shortened: as §3
[28] = Mycobacterium tuberculosis, H37RvMA, read-out: MIC99

With `COc1ccc(NC(=O)c2cc(N(C)Cc3ccccc3)ncn2)cc1` the MIC99 [1] was >20 µM, the logD at 3 h, 100 µM [2] was 4.07 and the MIC99 [3] was 10 µM (≈ 3.48 µg/mL). For the same molecule, the MIC99 [4] was 20 µM (≈ 6.97 µg/mL), the pIC50 [5] was 3.54 and the solubility kinetic at 2 h [6] was < 5 µM.
In the case of `CN(Cc1ccc(C(F)(F)F)cc1)c1cc(C(=O)NC2CCCCC2)ncn1`, the MIC99 [7] was 12 µM (≈ 4.71 µg/mL), the Kinetic_solubility [8] was 5 µM and the MIC99 [1, 28] was > 125 µM.
For `CN(Cc1ccc(S(C)(=O)=O)cc1)c1cc(C(=O)Nc2ccccc2)ncn1`, the MIC99 [7] was > 125 µM, the Kinetic_solubility [8] was 10 µM and the MIC99 [1, 28] was > 125 µM.
With `CN1CCN(c2ccc(NC(=O)c3cc(N(C)Cc4ccc(C(F)(F)F)cc4)ncn3)cc2)CC1` the MIC90 [9] was 2.5 to 5 µM (≈ 1.21 to 2.42 µg/mL), the Vd [10] was 21.8 L/kg and the MIC90 [11] was 1.25 to 2.5 µM (≈ 0.606 to 1.21 µg/mL). For the same molecule, the “betat1/2(app)” value [12] was 15.8 h, the Kinetic_solubility [8] was < 5 µM and the Fu [13] was 0.14%. The Stability [14] was 57%, the “betat1/2(app)” value [15] was 10.3 h and the logD at 3 h, 100 µM [2] was 5. For the same molecule, the AUC [16] was 540 µM·min, the MIC90 [17] was 1.25 to 2.5 µM (≈ 0.606 to 1.21 µg/mL) and the Stability [18] was 21%. It also gave an MIC99 [3] of 1.25 µM (≈ 0.606 µg/mL), an AUC [19] of 564 µM·min and an MIC90 [20] of 1.25 to 2.5 µM (≈ 0.606 to 1.21 µg/mL). For the same molecule, the MIC90 [21] was 1.25 µM (≈ 0.606 µg/mL), the Cmax [22] was 420 nM and the F [23] was 26%. The MIC99 [4] was 3.13 µM (≈ 1.52 µg/mL), the pIC50 [5] was 3.79 and the solubility kinetic at 2 h [6] was 150 µM (≈ 72.7 µg/mL). The MIC90 [24] was 0.31 to 0.63 µM (≈ 0.15 to 0.305 µg/mL), the Stability [25] was 37% and the MIC90 [26] was 1.25 µM (≈ 0.606 µg/mL).
In the case of `CN(Cc1ccc(C(F)(F)F)nc1)c1cc(C(=O)Nc2ccccc2)ncn1`, the Vd [10] was 0.7 L/kg, the “betat1/2(app)” value [12] was 7.2 h and the Fu [13] was 0.05%. The Stability [14] was 85%, the “betat1/2(app)” value [15] was 0.7 h and the logD at 3 h, 100 µM [2] was 3.7. It also gave an AUC [16] of 1179 µM·min, a Stability [18] of 87% and an MIC99 [3] of 10 µM (≈ 3.87 µg/mL). It also gave an AUC [19] of 1999 µM·min, a Cmax [22] of 3400 nM and an F [23] of 42%. The Tmax [27] was 4 h, the MIC99 [4] was 37 µM (≈ 14.3 µg/mL) and the pIC50 [5] was 3.59. For the same molecule, the solubility kinetic at 2 h [6] was < 5 µM and the Stability [25] was 72%.
